An excerpt weighted towards active compounds, which were near 1.7% of everything screened.
CSN inh – inhibitors of CSN-mediated cullin deneddylation, primary screen, biochemical, fluorescence polarization, uHTS | COP9 signalosome complex subunit 5 (Homo sapiens), Q92905 | Purified CSN, SCF-Nedd8-OG deneddylation | inhibition, % at 12.5 µM | 0.38% of 360,000 active | AID 651999, 2013;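 active = pattern-corrected inhibition above about 35%, with an unprinted fluorescence ratio check between 0.5 and 1.5, limit read from the data, passing the limit was not always enough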
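Schedule: reaction 90 min, room temperature / Assay system: HEK293T-derived human Csn5 enzyme / Input: Csn5 at 0.24 nM final / Measure: inhibition of Csn5 cleavage, % / Control set: substrate-only high control, full reaction low control / Technique: fluorescence polarization of the substrate / Buffer or medium: Tris/NaCl/DTT buffer, pH 7.5 / Reagent: SCFSkp2-Nedd8OG substrate at 10 nM final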
Rpn11 block – Rpn11 (PSMD14) deubiquitinase inhibitors, primary screen, biochemical, fluorescence polarization, uHTS | 26S proteasome non-ATPase regulatory subunit 14 (Homo sapiens), O00487 | human 26S proteasome, Ub4-pepOG fluorescence polarization; 20S core pre-blocked with epoxomicin | inhibition, % at 20 µM | 0.59% of 360,000 active;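 active = inhibition at 20 µM, scaled to each plate's controls, above about 33%, limit read from the data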
IDE inh – human IDE inhibitors in live cells, primary screen, fluorescence polarization, HEK cells, FAbetaB substrate. 0.41% of 320,000 active. AID 434962, 2010. inhibition, % at 5.59 µM. FAbetaB cleavage;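 active = percent inhibition above the average of all tested compounds plus 3 SD, set per screening campaign, cut at about 16% in these data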;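 also: IDE supplied by intact live HEK cells; FP after avidin binding of uncleaved biotin substrate so inhibition keeps polarization high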
TPT1 inh – Candida albicans TPT1 enzyme inhibitors, primary screen, biochemical, fluorescence polarization. recombinant caTPT1, FP RNA substrate dephosphorylation. 0.81% of 300,000 active. tRNA 2'-phosphotransferase TPT1 (Candida albicans SC5314). inhibition, % at 5 µM;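 active = inhibition above the mean of all tested compounds plus 3 SD, set per screening campaign, cut at about 24% in these data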
IDE cell activ – human IDE activators in live cells, primary screen, fluorescence polarization, HEK cells, FAbeta-B substrate; AID 493087, 2011; Insulin-degrading enzyme (Homo sapiens), P14735; 0.073% of 340,000 active; FAbeta-B cleavage; 0% vehicle, 100% cell-free pure enzyme wells; activation, % at 5.96 µM;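 active = activation above the mean of all tested compounds plus 3 SD, set per screening campaign, cut at about 17% in these data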
HNF4A DNA FP – change in binding of human HNF4A to DNA, primary screen, biochemical, fluorescence polarization, FITC-DNA; 1 h; activity change, % at 10 µM; 0.3% of 360,000 active; in the data active = activity change above about 30%, passing the limit was not always enough
Target sequence (P41235 whole entry, looked up): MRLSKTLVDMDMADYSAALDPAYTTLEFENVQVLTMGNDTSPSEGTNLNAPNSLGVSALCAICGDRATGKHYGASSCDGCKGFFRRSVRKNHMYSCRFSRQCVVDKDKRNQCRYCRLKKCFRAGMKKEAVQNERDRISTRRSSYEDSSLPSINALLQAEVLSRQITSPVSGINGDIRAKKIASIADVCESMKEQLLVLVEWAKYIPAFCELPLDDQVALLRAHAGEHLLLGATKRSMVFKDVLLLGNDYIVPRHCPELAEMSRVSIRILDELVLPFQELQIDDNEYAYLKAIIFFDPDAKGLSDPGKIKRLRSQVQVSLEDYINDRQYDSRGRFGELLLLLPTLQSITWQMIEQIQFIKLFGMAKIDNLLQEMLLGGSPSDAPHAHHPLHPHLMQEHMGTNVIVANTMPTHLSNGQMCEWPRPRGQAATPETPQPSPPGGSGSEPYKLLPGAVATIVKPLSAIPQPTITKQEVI
TPT1 inh confirm – Candida albicans TPT1 inhibitors, confirmation, biochemical, fluorescence polarization, triplicate | shares compounds with TPT1 inh | recombinant caTPT1, RNase T1 coupled | inhibition, % at 5 µM | 74% of 2,400 active;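 active = inhibition above the primary screen limit, the mean inhibition of all tested compounds plus 3 SD, cut at about 25% in these data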
RNase T1 counter – RNase T1 inhibitors, counter-screen for TPT1 inhibitor project, biochemical, fluorescence polarization; AID 2153, 2009; RNase T1 cleavage, 1536-well; inhibition, % at 5 µM; 83% of 2,400 active; shares compounds with TPT1 inh;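 active = inhibition above the solvent-only control well mean plus 3 SD, limit set per screening run, cut at about 23% in these data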;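 also: inhibitors block cleavage so intact labeled substrate keeps polarization high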
Target sequence (P00651 whole entry, looked up): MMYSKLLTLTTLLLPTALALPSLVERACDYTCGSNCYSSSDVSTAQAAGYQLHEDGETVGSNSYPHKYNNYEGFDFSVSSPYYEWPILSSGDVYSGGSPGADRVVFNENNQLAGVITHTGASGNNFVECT
IDE inh confirm – human IDE inhibitors in live cells, confirmation, fluorescence polarization, HEK cells, FAbetaB substrate; shares compounds with IDE inh; FAbetaB cleavage; inhibition, % at 5.59 µM; 51% of 1,200 active;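 active = mean inhibition across triplicate wells above the cutoff set by the earlier primary insulin-degrading enzyme screen, cut at about 16% in these data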
HEK293 tox – cytotoxicity in HEK cells, cytotoxicity control for IDE inhibitor project, cell-based, luminescence | shares compounds with IDE inh | 28% of 1,200 active | AID 449730, 2010 | inhibition, % at 5.59 µM | HEK293 cytotoxicity, ATP luminescence; in the data active = inhibition above about 22%
Of the large screens only hits and unclear results are named; the others gave an inactive call (follow-up assays come after a bar, where shown).

CC(=Nc1ccccc1O)c1sc2ccccc2c1O	IDE inh 83.7, TPT1 inh 104.0, HNF4A DNA FP 37.6 (not shown: Rpn11 block) | TPT1 inh confirm 124.6 | RNase T1 counter 125.9 | IDE inh confirm 96.1 | HEK293 tox inactive
O=C(O)Cc1sc(NC2CCCCC2)nc1-c1ccc(Cl)cc1	CSN inh 65.4, IDE inh 20.0, TPT1 inh 137.5 (not shown: Rpn11 block) | TPT1 inh confirm inactive | RNase T1 counter 32.3 | IDE inh confirm inactive | HEK293 tox inactive
CC(=Nc1cccc(C)c1)c1sc2ccccc2c1O	IDE inh 16.4, TPT1 inh 41.9 | TPT1 inh confirm 67.6 | RNase T1 counter 80.3 | IDE inh confirm 28.6 | HEK293 tox inactive
CC(=Nc1ccc(O)cc1)c1sc2ccccc2c1O	IDE inh 27.2, TPT1 inh 54.9 | TPT1 inh confirm 65.1 | RNase T1 counter 79.5 | IDE inh confirm 34.9 | HEK293 tox inactive
COc1cccc(/C=N\NC(=O)c2ccc(Cn3cc(Br)c([N+](=O)[O-])n3)o2)c1O	none
O=C1[C@@H]2Cc3c([nH]c4ccccc34)C(c3ccccc3)N2C(=O)CN1CCO (stereo not given in full)	none
Cc1cc(OCC(=O)N2CCOCC2)ccc1[N+](=O)[O-]	none
Cc1ccc(CNS(=O)(=O)c2cn(C)c(=O)n(C)c2=O)cc1	none
COc1ccccc1N(CC(=O)NC(C)C)S(=O)(=O)c1cccs1	none
CCCCCCN1C=CC(=C/C=C(\C#N)C(=O)OCC)C=C1	IDE inh 164.9, TPT1 inh 175.9 (not shown: Rpn11 block) | TPT1 inh confirm 193.3 | RNase T1 counter 172.8 | IDE inh confirm 121.2 | HEK293 tox inactive
CCN1/C(=C\C=C(C(C)=O)C(C)=O)Sc2ccccc21	IDE inh 35.4, TPT1 inh 196.1 (not shown: Rpn11 block) | TPT1 inh confirm 167.3 | RNase T1 counter 157.2 | IDE inh confirm 49.7 | HEK293 tox inactive
C=CCN1C(=O)[C@@H]2Cc3c([nH]c4ccccc34)C(c3ccc(O)cc3)N2C1=S (stereo not given in full)	IDE inh 25.4, TPT1 inh 77.9, HNF4A DNA FP 46.0 (not shown: Rpn11 block) | TPT1 inh confirm 61.9 | RNase T1 counter 72.8 | IDE inh confirm inactive | HEK293 tox 22.5
CCN1C[C@@H]2[C@@H]3C(=O)N(Cc4ccccc4)C(=O)[C@@H]3[C@](Cc3ccccc3)(C1=O)N2C(=O)c1ccc(Br)cc1	none (no result: IDE inh, TPT1 inh)
COC(=O)C1=C(C)N(CCCC(=O)O)C(=O)NC1c1ccc(Br)cc1 (stereo not given)	none
COC(=O)c1ccc2c(c1)C(=O)/C(=C/c1ccc(O)cc1)O2	IDE inh 54.8, TPT1 inh 28.3 | TPT1 inh confirm inactive | RNase T1 counter 27.9 | IDE inh confirm 86.3 | HEK293 tox inactive
O=C(c1ccc(Cl)cc1)N1CCN(c2ccc([N+](=O)[O-])c(NCc3cccnc3)c2)CC1	none
C[n+]1ccc(/C=C/c2cccs2)cc1	none
O=C(O)CN1C(=O)/C(=C\c2cn(CC(=O)N3CCOCC3)c3ccccc23)SC1=S	IDE inh 67.0, TPT1 inh 181.0 (not shown: Rpn11 block) | TPT1 inh confirm 149.9 | RNase T1 counter 144.3 | IDE inh confirm 114.2 | HEK293 tox inactive
CCOC(=O)c1c(NC(=O)CC2Sc3ccc(C(F)(F)F)cc3NC2=O)sc(C)c1C (stereo not given)	none
Cc1ccc(C2C(C#N)=C(N)Oc3cc(N)ccc32)cc1 (stereo not given)	none
COCCN1C(=O)/C(=C/c2ccc(N3CCCC3)cc2C)SC1=S	IDE inh 48.8, TPT1 inh 115.0 (not shown: Rpn11 block) | TPT1 inh confirm 99.0 | RNase T1 counter 99.9 | IDE inh confirm 57.2 | HEK293 tox inactive
CCOCCCNc1nc2c(C)cccn2c(=O)c1/C=C1\SC(=S)N(C(C)CC)C1=O (stereo not given)	IDE inh 17.1, TPT1 inh 134.9 (not shown: Rpn11 block) | TPT1 inh confirm 157.5 | RNase T1 counter 145.0 | IDE inh confirm 80.0 | HEK293 tox inactive
CCCCCCn1c(=O)n2n(c1=O)C[C@]1(OC(=O)Nc3c(C)noc3C)CN(S(=O)(=O)c3ccc(C)cc3)C[C@]1(O)C2	none (no result: IDE inh, TPT1 inh, IDE cell activ)
Cn1c(/C(C#N)=C/c2ccc(-c3ccc(S(N)(=O)=O)cc3)o2)nc2ccccc21	IDE inh 26.1, TPT1 inh 118.5 | TPT1 inh confirm 120.2 | RNase T1 counter 120.9 | IDE inh confirm 47.1 | HEK293 tox 46.0
Cc1cc(SCC(=O)O)nc2ccccc12	none
COc1ccc(S(=O)(=O)N2CCC(C(=O)NCC3CC3)CC2)cc1	none
CN1/C(=C\C=C2/SC(=S)NC2=O)C(C)(C)c2ccccc21	IDE inh 115.8, TPT1 inh 105.6 (not shown: Rpn11 block) | TPT1 inh confirm 111.0 | RNase T1 counter 105.7 | IDE inh confirm 151.6 | HEK293 tox 37.7
CN(C)C(CNC(=O)C1CCN(S(=O)(=O)c2cc(Cl)ccc2Cl)CC1)Cc1ccccc1 (stereo not given)	none (no result: IDE inh, TPT1 inh)
N#CC1=C(N)SC(N)=C(C#N)C1c1cccc(O)c1	IDE inh 20.0, TPT1 inh 99.7 (not shown: Rpn11 block) | TPT1 inh confirm 107.8 | RNase T1 counter 111.7 | IDE inh confirm inactive | HEK293 tox inactive
CCOC(=O)/C(C#N)=C(C)/C=C1\Sc2ccccc2N1CC	IDE inh 44.3, TPT1 inh 48.8 (not shown: Rpn11 block) | TPT1 inh confirm 39.1 | RNase T1 counter 50.2 | IDE inh confirm 78.1 | HEK293 tox 36.4
COc1ccc(N=Cc2sc(O)c3ccccc23)cc1	IDE inh 60.9, TPT1 inh 147.3 (not shown: Rpn11 block) | TPT1 inh confirm 119.5 | RNase T1 counter 115.7 | IDE inh confirm 90.0 | HEK293 tox inactive
COc1cc(SC)ccc1C(=O)Nc1cccc(C2OCCCO2)c1	none

High-throughput results: PubChem BioAssay, several laboratories
